# Source: PubChem (Johns Hopkins Ion Channel Center)
# Sampled rows, rich in hits. Any-hit rate of the full collection: about 2.3%.
# TRPC6 inh: blocks the mouse TRPC6 cation channel; B-score at 10 µM; HEK293-TRPC6, membrane potential dye, ACh-evoked depolarization; hits give low values; hit rate 1.1% among 310,000; AID 2553;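 active means B-score under library mean minus 3 SD, initial fluorescence not abnormally high, positive integrated signal ratio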;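 further: B-score derived from integrated fluorescence ratio over the kinetic read; more negative B-score means stronger inhibition of depolarization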
# TRPC4 act: activators of mouse TRPC4 channel; HEK293 TRPC4beta/mu-opioid, Fluo4 calcium fluorescence; hits give high values; Q9QUQ5; AID 2237; hit rate 0.49% among 310,000; B-score at 10 µM;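 active means B-score above 5 SD of library B-scores, and initial fluorescence ratio not above library mean plus 5 SD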;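 further: positive B-score marks a calcium rise read as TRPC4 activation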
#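 Assay system – TRPC4beta and mu-opioid receptor HEK293 stable cells · Measured by – Fluo4 fluorescence, kinetic · Schedule – dye loading 45 min room temperature, 110 s kinetic read · Read-out – B-scored integrated calcium fluorescence ratio · Controls – buffer and maximal DAMGO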
# TRPC6 activator: activators of mouse TRPC6 channel; Q61143; HEK293-TRPC6 membrane potential dye fluorescence; hits give high values; B-score at 10 µM; hit rate 0.13% among 310,000; AID 2550;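 active means B-score of the integrated fluorescence ratio above library mean plus 3 SD, and starting fluorescence ratio within library mean plus 5 SD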;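 further: higher score means more depolarization so channel activation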
# TRPC4 potent: allosteric potentiators of mouse TRPC4 channel; Q9QUQ5; HEK293 TRPC4beta/mu-opioid, DAMGO EC20, Fluo-4 Ca2+ flux; hits give high values; B-score at 10 µM; hit rate 0.42% among 310,000;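 active means B-score of calcium response area above 5 SD of library B-scores, with initial fluorescence ratio within 5 SD of library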;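 further: B-score of integrated fluorescence ratio over time as area under calcium response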
# TRPC4 block: inhibitors of mouse TRPC4 channel; HEK293 TRPC4beta/mu-opioid, DAMGO-evoked Fluo4 calcium flux; hits give low values; B-score at 10 µM; hit rate 0.39% among 300,000;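 active means B-score over 3 SD under the library average, no early fluorescence shift, positive overall ratio signal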
#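 System: stable TRPC4beta/mu-opioid receptor HEK293 cells; Dosing: single-point compound dosing; Measured by: Fluo4 Ca2+ flux fluorescence; Read-out basis: per-well B score of integrated baseline-normalized Fluo4 ratio.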
# Active calls of the source: *; i = inactive.
SMILES,TRPC6 inh,TRPC4 act,TRPC6 activator,TRPC4 potent,TRPC4 block
CCOc1ccc(S(=O)(=O)Nc2cccc(C(=O)NCC(c3ccccc3)N(C)C)c2)cc1 (centres undefined),i,198*,i,i,i
O=C(NCCCN1CCOCC1)c1c(F)c(F)c(F)c(F)c1F,i,i,i,i,i
COCCN(C(=O)COC(=O)Cc1coc2cc3c(cc12)CCC3)c1c(N)n(Cc2ccccc2)c(=O)[nH]c1=O,i,i,i,i,i
O=C(NCCN1CCOCC1)c1cc2sccc2n1Cc1ccc(F)cc1,i,i,i,i,-7*
COc1ccc(CNC(=O)COC(=O)c2cccs2)cc1,i,i,i,i,i
COc1cccc(CNC(=O)C2CCN(Cc3cnn(-c4ccccc4)c3-n3cccc3)CC2)c1,i,44*,i,i,i
O=C(O)CCC(=O)NCCn1c(-c2ccccc2)csc1=Nc1ccccc1,i,i,i,i,i
COc1ccc(C(CNC(=O)C(C)c2ccc3cc(OC)ccc3c2)N(C)C)cc1 (centres undefined),i,204*,i,i,i
Cc1ccccc1CC(=O)Nc1ccon1,i,i,i,i,i
CCN1CCN(c2ccc(S(=O)(=O)N3CCOCC3)cc2NC(=O)/C=C/c2ccc(OC)cc2OC)CC1,i,101*,i,i,i
O=c1cc2c(nn1Cc1ccc(F)cc1)-c1ccccc1CC2,i,i,i,11*,-7*
CCCCN1/C(=C/c2ccc3ccccc3[n+]2CC)Sc2ccccc21,i,204*,i,i,i
Cc1cc(C)c(S(=O)(=O)NCc2cccs2)cc1C,i,i,i,13*,i
CCN(CC)CCCOc1ccc(Cl)c(Cl)c1,i,46*,i,24*,i
O=C(O)CCN1C(=O)/C(=C/c2ccc(-c3nc4ccccc4s3)o2)SC1=S,i,i,i,i,i
CC(=O)Nc1ccc(S(=O)(=O)NCCC(=O)Nc2cccc(Cl)c2)cc1,i,i,i,i,i
Oc1cccc(/C=N/NC(=S)Nc2cccnc2)c1O,i,50*,i,i,i
CCCCNS(=O)(=O)c1ccc2nc(-c3cccs3)cc(C(=O)NCC(OC)OC)c2c1,i,i,i,i,i
CC1=NN(C(=O)CSCc2ccccc2)C(O)(c2ccc(Cl)cc2)C1 (centres undefined),i,i,i,i,i
COc1ccc(N2CCN(c3cc(C)c4ccc(O)cc4n3)CC2)cc1,i,i,i,i,i
CC(C(=O)N1CCN=C1c1ccccc1)N1C(=O)c2ccccc2C1=O (centres undefined),i,i,i,i,i
Brc1cnc2nc[nH]c2c1,i,i,i,i,i
COc1cc(OC)cc(C(=O)N2CCN(C(=O)c3cccnc3)CC2)c1,i,i,i,i,i
CC(=O)Nc1cccc(C(=O)N/N=C/c2ccc(F)cc2)c1,i,i,i,i,i
CCC(C(=O)Nc1ccccc1OC)n1c(C(=O)OC)cc2ccsc21 (centres undefined),i,i,i,15*,i
SMILES,TRPC6 inh,TRPC4 act,TRPC6 activator,TRPC4 potent,TRPC4 block
Cc1ccc(NS(=O)(=O)c2c(C)[nH]c(C)c2C(=O)N2CCCCC2)c(Br)c1,i,i,i,i,i
O=C(NCc1nc(-c2ccc(C(F)(F)F)cc2)no1)Nc1ccc(OC(F)(F)F)cc1,i,i,i,i,i
Cc1cccn2c(=O)c3cc(C#N)c(=NC(=O)c4ccccc4)n(Cc4ccco4)c3nc12,i,i,i,i,i
CC(c1ccccc1C(O)(c1ccccc1)c1ccccc1)N(C)C (centres undefined),i,103*,i,i,i
COc1ccc(NC(=S)N2CCCN(Cc3cccc(Cl)c3)C2)cc1,i,i,i,i,i
CC(C)NCC(O)COCCOc1ccc(C(C)(C)C)cc1 (centres undefined),i,i,i,i,-5*
N#CCn1c(CCl)nc2ccccc2c1=O,i,i,i,i,i
